Columns and labels:
[1] = tested on: Staphylococcus aureus; assay: Antibacterial activity against Staphylococcus aureus ATCC 25923 after 24 hrs; type: functional; details: ATCC 25923, 24 h
Summary of the method: (§1)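 MIC determination, following a previously reported method, against the listed Gram-positive and Gram-negative ATCC strains.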

[2] = tested on: Enterococcus faecalis; assay: Antibacterial activity against Enterococcus faecalis ATCC 19433 after 24 hrs; type: functional; details: ATCC 19433, 24 h; summary of the method: as §1
[3] = tested on: Enterococcus faecium; assay: Antibacterial activity against Enterococcus faecium ATCC 19434 after 24 hrs; type: functional; details: ATCC 19434, 24 h; summary of the method: as §1
[4] = tested on: Salmonella typhimurium; assay: Antibacterial activity against Salmonella enterica ATCC 14028 after 24 hrs; type: functional, Salmonella enterica subsp. enterica serovar Typhimurium; details: ATCC 14028, 24 h; summary of the method: as §1
[5] = tested on: Klebsiella pneumoniae; assay: Antibacterial activity against Klebsiella pneumoniae ATCC 10031 after 24 hrs; type: functional; details: ATCC 10031, 24 h; summary of the method: as §1
[6] = tested on: Escherichia coli; assay: Antibacterial activity against Escherichia coli ATCC 25922 after 24 hrs; type: functional; details: ATCC 25922, 24 h; summary of the method: as §1
[7] = tested on: Aspergillus fumigatus; assay: Antifungal activity against Aspergillus fumigatus HIC 6094 after 48 to 72 hrs; type: functional
Summary of the method: (§2)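 MIC determination, following a previously reported method, against the listed fungal strains, with amphotericin B as the positive control.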

[8] = tested on: Trichophyton rubrum; assay: Antifungal activity against Trichophyton rubrum NBRC 9185 after 48 to 72 hrs; type: functional; summary of the method: as §2
[9] = tested on: Trichophyton mentagrophytes; assay: Antifungal activity against Trichophyton mentagrophytes IFM 40996 after 48 to 72 hrs; type: functional; summary of the method: as §2
[10] = tested on: Candida albicans; assay: Antifungal activity against Candida albicans ATCC 10231 after 48 to 72 hrs; type: functional; summary of the method: as §2

Measured: MIC

C=C1[C@@H](O)[C@]23CC[C@H](C)[C@@H]2C[C@@]1(O)C(=O)C=C3C
430 to 580 µM: [1] | [2] | [3] | [4] | [5] | [6] | [7] | [8] | [9] | [10]

C/C1=C/CC/C(CO)=C/CC(C)(C)/C=C/C1
430 to 580 µM: [1] | [2] | [3] | [4] | [5] | [6] | [7] | [8] | [9] | [10]

C[C@H]1CC=C2[C@H]1C[C@]1(O)C(=O)C[C@@]2(C)[C@]1(C)CO
430 to 580 µM: [1] | [2] | [3] | [4] | [5] | [6] | [7] | [8] | [9] | [10]

CC1(C)/C=C/C[C@@]2(C)OC/C(=C\C1)CC[C@@H]2O
430 to 580 µM: [1] | [2] | [3] | [4] | [5] | [6] | [7] | [8] | [9] | [10]

C=C1C2C[C@H]3[C@@H](C)CC[C@@]3(C(C)=CC2=O)[C@@H]1O
430 to 580 µM: [1] | [2] | [3] | [4] | [5] | [6] | [7] | [8] | [9] | [10]

COC(=O)[C@H]1C[C@]23CC[C@H](C)[C@@H]2C[C@@]1(O)C(=O)C=C3C
430 to 580 µM: [1] | [2] | [3] | [4] | [5] | [6] | [7] | [8] | [9] | [10]

C[C@H]1CC=C2[C@H]1C[C@]1(O)C(=O)C[C@@]2(C)[C@]1(C)C=O
430 to 580 µM: [1] | [2] | [3] | [4] | [5] | [6] | [7] | [8] | [9] | [10]

COC(=O)[C@@]1(C)[C@]2(C)CC(=O)[C@@]1(O)CC1=C2C(=O)C[C@@H]1C
430 to 580 µM: [1] | [2] | [3] | [4] | [5] | [6] | [7] | [8] | [9] | [10]

CC1(C)C/C=C2/CCC(O)C(C)(CC3OC31)OC2 (racemic)
430 to 580 µM: [1] | [2] | [3] | [4] | [5] | [6] | [7] | [8] | [9] | [10]

— ChEMBL document CHEMBL4130535, “Aquilanols A and B, Macrocyclic Humulene-Type Sesquiterpenoids from the Agarwood of Aquilaria malaccensis” (2017)
